iPSC survival up – enhancers of single-cell hiPSC survival, primary screen, ATPlite luminescence; 100% = ROCK inhibitor wells, 0% = DMSO; survival enhancement, % at 20 µM; actives 0.044% (n = 360,000); AID 602274, 2012; in the data active = survival enhancement above about 18%;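 also: cells exposed to compounds for 16 hours before the ATP read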
A3G deaminase – APOBEC3G DNA deaminase inhibitors, primary screen, biochemical, fluorescence, single-stranded DNA substrate, uHTS; DNA dC->dU-editing enzyme APOBEC-3G (Homo sapiens), Q9HC16; recombinant A3G, ssDNA deamination FAM/TAMRA fluorescence; inhibition, % at 20 µM; actives 0.28% (n = 330,000); AID 493012, 2011;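 active = inhibition of at least 40% at 20 µM, with no more than 30% in the related APOBEC3A deaminase screen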
Target sequence (Q9HC16 whole entry, looked up): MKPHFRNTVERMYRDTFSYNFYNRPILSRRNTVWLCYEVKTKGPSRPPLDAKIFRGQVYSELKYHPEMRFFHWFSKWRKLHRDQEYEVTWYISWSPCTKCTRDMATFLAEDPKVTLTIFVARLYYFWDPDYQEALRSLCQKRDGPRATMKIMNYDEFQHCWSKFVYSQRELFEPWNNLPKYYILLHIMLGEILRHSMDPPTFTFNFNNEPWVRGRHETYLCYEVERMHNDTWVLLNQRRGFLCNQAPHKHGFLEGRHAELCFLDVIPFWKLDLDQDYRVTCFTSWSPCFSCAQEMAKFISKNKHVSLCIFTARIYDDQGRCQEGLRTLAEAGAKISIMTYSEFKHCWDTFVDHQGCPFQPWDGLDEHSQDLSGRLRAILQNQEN
PfG6PD inh – PfG6PD enzyme inhibitors, primary screen, biochemical, fluorescence intensity, uHTS; PfGluPho enzyme, NADPH resazurin-diaphorase fluorescence; inhibition, % at 20 µM; actives 0.78% (n = 350,000); AID 504690, 2011;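 active = inhibition reaching at least a set limit at 20 µM in the primary screen, cut at about 59% in these data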
A3A deaminase – APOBEC3A ssDNA deaminase inhibitors, primary screen, selectivity assay for APOBEC3G inhibitor project, biochemical, FAM/TAMRA oligo cleavage fluorescence; inhibition, % at 20 µM; DNA dC->dU-editing enzyme APOBEC-3A (Homo sapiens), P31941; actives 0.41% (n = 330,000); AID 493011, 2011; recombinant A3A, FAM/TAMRA ssDNA deamination fluorescence;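 active = at least 40% inhibition at 20 µM here, with at most 30% in a related deaminase screen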
Target sequence (P31941 whole entry, looked up): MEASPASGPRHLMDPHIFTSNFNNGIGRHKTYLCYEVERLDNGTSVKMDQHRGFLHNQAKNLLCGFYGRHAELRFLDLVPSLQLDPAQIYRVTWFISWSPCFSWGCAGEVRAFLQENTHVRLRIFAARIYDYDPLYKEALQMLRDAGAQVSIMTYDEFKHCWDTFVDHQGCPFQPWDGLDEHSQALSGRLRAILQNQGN
HKDC1 inhibitor – HKDC1 hexokinase inhibitors, primary screen, biochemical, fluorescence, uHTS. Q2TB90. recombinant HKDC1, G6PDH/diaphorase resazurin coupled fluorescence. inhibition, % at 20 µM. actives 0.16% (n = 340,000). AID 493160, 2011;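 active = inhibition above about 35% when tested at 20 µM, limit read from the data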
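Incubation: 90 min at room temperature in dark / Material: recombinant HKDC1 (HK5) hexokinase enzyme, produced in-house / Quantity: enzyme 5 µg/mL final / Compound: one dose of 20 µM, 1% DMSO / Reagent: glucose and ATP substrates / Buffer or medium: Tris pH 8.0 buffer with MgCl2, Tween-20, BSA, BME / Technique: resorufin fluorescence at 613 nm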
A3A conf – APOBEC3A deaminase inhibitors, retest, confirmation, selectivity assay for APOBEC3G inhibitor project, biochemical, single concentration, fluorescence readout; inhibition, % at 20 µM; recombinant A3A, ssDNA deaminase UDG fluorescence assay; shares compounds with A3A deaminase; actives 63% (n = 1,400);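 active = inhibition reaching a set limit, 80% of the first screen's cutoff, at 20 µM in any replicate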
UDG ctr A3A – E. coli UDG inhibitors, confirmation, counter-screen for APOBEC3A inhibitor project, biochemical, single concentration, fluorescence, FAM/TAMRA oligo; shares compounds with A3A deaminase; UDG counterscreen, FAM/TAMRA uracil oligo fluorescence; inhibition, % at 20 µM; 1,000 tested, under 10 active; AID 504714, 2011; call rule not given here
Large screens that a line does not name were inactive (follow-up assays come after a bar, where shown). A selection: hits, their analogues and other compounds. The true share with any hit is near 1.4%.

C=CC[C@H](CC(=O)NCCO)C(=O)NC[C@@H](OC(=O)[C@@H](CC=C)CC(=O)OC(C)(C)C)c1ccccc1	none
COc1ccc(NC(=O)c2c(C)noc2C)cc1S(=O)(=O)N1CCCCC1	none (no result: A3G deaminase, A3A deaminase, HKDC1 inhibitor)
CN1CC(O)(C(O)C(O)C(O)CO)SC1=S (stereo not drawn)	none (no result: A3G deaminase, A3A deaminase, HKDC1 inhibitor)
CC(=O)N1c2ccc(S(=O)(=O)NCCC(=O)Nc3ccc(F)cc3C)cc2CC1C (stereo not drawn)	none
C[n+]1cn(CC(O)COCc2ccccc2)c2ccccc21 (stereo not drawn)	A3A deaminase 56 | A3A conf 77 | UDG ctr A3A inactive
Cc1ccc(C2=NC(=O)/C(=C/c3cc(O)c(O)c(Br)c3)S2)cc1	none
C=CCNC(=O)c1ccccc1NC(=O)C1CCN(S(=O)(=O)c2ccc(SC)cc2)CC1	A3A deaminase 44 | A3A conf 60 | UDG ctr A3A inactive
CC(C)C[C@H](NC(=O)[C@@H]1Cc2c([nH]c3ccccc23)C2c3ccccc3C(=O)N21)C(=O)N1CCC[C@@H]1C(=O)O (stereo partly drawn)	none
CCCC(=O)Nc1ccc2nc(SCC(=O)Nc3ccc(N4CCOCC4)c(Cl)c3)sc2c1	A3A deaminase 63 | A3A conf 46 | UDG ctr A3A inactive
CCn1c(C)[n+](CC)c2ccc(S(=O)(=O)N(C)C)cc21	none
O=C(O)C/C(=C\c1cc(Cl)c2c(c1)OCO2)c1nc2ccccc2s1	A3A deaminase 45 | A3A conf 38 | UDG ctr A3A inactive
Cc1cc(C)cc(N=C2NC(=O)/C(=C/c3cccs3)S2)c1	A3A deaminase 42 | A3A conf inactive
CCCCCN(C(=O)CCC(=O)OC(C)C(=O)c1ccc(CC)cc1)c1c(N)n(CCCC)c(=O)[nH]c1=O (stereo not drawn)	none (no result: A3G deaminase, A3A deaminase)
N=C1/C(=C\c2ccc(Br)o2)C(=O)N=C2SC(CC(=O)N3CCOCC3)=NN12	none
O=C(C1COc2ccccc2O1)N1CCc2ccccc21 (stereo not drawn)	A3A deaminase 42.8 | A3A conf 35.7 | UDG ctr A3A inactive
COc1cccc(C(=O)N/N=C/c2ccc(Oc3ccc([N+](=O)[O-])cn3)c(OC)c2)c1	A3A deaminase 59.2 | A3A conf 61.6 | UDG ctr A3A inactive
CCCCn1c(N)c(-c2nc3ccccc3o2)c2c([N+](=O)[O-])nn(C)c(=O)c21	A3A deaminase 53 | A3A conf inactive
CCN1CCN(c2ccc(S(=O)(=O)N3CCCCC3)cc2NC(=O)c2ccc(C)o2)CC1	A3A deaminase 63 | A3A conf 71 | UDG ctr A3A inactive
COc1cc(OC)c(C2C(C#N)=C(N)Oc3cc(C)n(CCCN4CCOCC4)c(=O)c32)cc1OC (stereo not drawn)	none
COc1ccc(O)c(/C=N/NC(=O)CCC(=O)Nc2cccc(C)c2)c1	none
C=CCn1c(SCc2nc3ccccc3nc2C)nnc1-c1ccoc1C	A3A deaminase 44.6 | A3A conf inactive | UDG ctr A3A inactive
CC(C)C(C)(C#N)NC(=O)COC(=O)C1CCN(S(=O)(=O)c2ccc3c(c2)OCCO3)CC1 (stereo not drawn)	none (no result: A3G deaminase, A3A deaminase)
Cc1ccc(NC(=O)CN2C(=O)S/C(=C\c3cccn3-c3cccc(C(=O)O)c3)C2=O)cc1C	none
COc1cccc(CNc2nc3cc(-c4cccc(C(F)(F)F)c4)sc3c(=O)n2C)c1	none (no result: A3G deaminase, PfG6PD inh, A3A deaminase, HKDC1 inhibitor)
CC1CN(CCN2CC(C)N(C=O)CC2C)C(C)CN1C=O (stereo not drawn)	none (no result: A3G deaminase, A3A deaminase)
CC(C)NC(=O)c1ccc2c(c1)S(=O)(=O)c1ccccc1C2=O	iPSC survival up 20
COc1ccc(C(CC(=O)N2CCCCC2)c2c(OC)cc(OC)c3c(-c4ccccc4)cc(=O)oc23)cc1 (stereo not drawn)	A3A deaminase 72 | A3A conf 73 | UDG ctr A3A inactive
C[N+]1(CCC(=O)c2ccccc2)CCCCC1	none
CCc1nn(CCCC(=O)N2CCC(C)CC2)c(=O)c2cc3occc3n12	A3A deaminase 40 | A3A conf inactive | UDG ctr A3A inactive
CNC(=O)c1c[nH]c2ccc(S(=O)(=O)Nc3cccc(SC)c3)cc2c1=O	none
CCC(=O)c1ccc(OCC(=O)Nc2cc(S(=O)(=O)N3CCCCC3)ccc2N2CCN(CC)CC2)cc1	A3A deaminase 55 | A3A conf 66 | UDG ctr A3A inactive
COc1ccccc1/C=C/C(=O)Nc1nc(N)n(-c2ccccc2)n1	none
CCN1CCN(c2ccc(S(=O)(=O)N3CCCCC3)cc2NC(=O)Cc2ccccc2)CC1	A3A deaminase 57 | A3A conf 64 | UDG ctr A3A inactive
CN(C)C(=O)c1ccc(Nc2nc(-c3cccs3)nc3ccccc23)cc1	A3A deaminase 43 | A3A conf inactive | UDG ctr A3A inactive
COc1ccc(NC(C)C(=O)N/N=C/c2ccccc2OCc2cccc(Br)c2)cc1 (stereo not drawn)	none
COC(=O)C1=C(C)N(CC2CC2)C(=NCc2cccc(Cl)c2)N[C@H]1c1ccccc1	A3A deaminase 59 | A3A conf 44
O=C(Nc1ccc(F)cc1F)c1noc2c1CCC2	A3A deaminase 50 | A3A conf 33
CC(=O)NC(NC(=S)N1CCCCCC1)C(Cl)(Cl)Cl (stereo not drawn)	none
CC[N+]1(CC)CC2CCC(C)(C1)C2(C)C (stereo not drawn)	A3A deaminase 58.5 | A3A conf 79.2 | UDG ctr A3A inactive
O=C(CN1C(=O)S/C(=C/c2ccccn2)C1=O)N1CCOCC1	A3A deaminase 57 | A3A conf inactive
Cc1ccc2c(c1)S/C(=C/c1ccc[n+](C)c1)N2CCO	A3A deaminase 70 | A3A conf 84 | UDG ctr A3A inactive
